# Source: ChEMBL document CHEMBL3856229, “Hybrid Antibiotic Overcomes Resistance in P. aeruginosa by Enhancing Outer Membrane Penetration and Reducing Efflux” (J Med Chem, 2016)
# pIC50: −log10 of the molar value.
# Legend:
# Pseudomonas aeruginosa [1] = assay: Antibacterial activity against multidrug-resistant/tobramycin-susceptible Pseudomonas aeruginosa isolate 86052; format: functional
# Staphylococcus aureus [2] = assay: Antibacterial activity against Staphylococcus aureus ATCC 29213 after 24 hrs by microtitre broth dilution method; format: functional; settings: ATCC 29213, 24 h
# Staphylococcus aureus [3] = assay: Antibacterial activity against methicillin-resistant Staphylococcus aureus ATCC 33592 after 24 hrs by microtitre broth dilution method; format: functional; settings: ATCC 33592, 24 h
# [4] = system: Staphylococcus epidermidis; assay: Antibacterial activity against methicillin-susceptible Staphylococcus epidermidis isolate CANWARD-2008 81388 after 24 hrs by microtitre broth dilution method; format: functional; settings: isolate CANWARD-2008 81388, 24 h
# [5] = system: Staphylococcus epidermidis; assay: Antibacterial activity against methicillin-resistant Staphylococcus epidermidis isolate CAN-ICU 61589 after 24 hrs by microtitre broth dilution method; format: functional; settings: isolate CAN-ICU 61589, 24 h
# Enterococcus faecalis = assay: Antibacterial activity against Enterococcus faecalis ATCC 29212 after 24 hrs by microtitre broth dilution method; format: functional; settings: ATCC 29212, 24 h
# Enterococcus faecium = assay: Antibacterial activity against Enterococcus faecium ATCC 27270 after 24 hrs by microtitre broth dilution method; format: functional; settings: ATCC 27270, 24 h
# Streptococcus pneumoniae = assay: Antibacterial activity against Streptococcus pneumoniae ATCC 49619 after 24 hrs by microtitre broth dilution method; format: functional; settings: ATCC 49619, 24 h
# Escherichia coli [6] = assay: Antibacterial activity against gentamicin-resistant Escherichia coli isolate CAN-ICU 61714 after 24 hrs by microtitre broth dilution method; format: functional; settings: isolate CAN-ICU 61714, 24 h
# Escherichia coli [7] = assay: Antibacterial activity against amikacin-resistant Escherichia coli isolate CAN-ICU 63074 after 24 hrs by microtitre broth dilution method; format: functional; settings: isolate CAN-ICU 63074, 24 h
# Escherichia coli [8] = assay: Antibacterial activity against gentamicin/tobramycin/ciprofloxacin-resistant Escherichia coli isolate CANWARD-2011 97615 harboring AAC3-2A after 24 hrs by microtitre broth dilution method; format: functional; settings: isolate CANWARD-2011 97615, 24 h
# Pseudomonas aeruginosa [9] = assay: Antibacterial activity against Pseudomonas aeruginosa ATCC 27853 after 24 hrs by microtitre broth dilution method; format: functional; settings: ATCC 27853, 24 h
# Pseudomonas aeruginosa [10] = assay: Antibacterial activity against gentamicin-resistant Pseudomonas aeruginosa isolate CAN-ICU 62308 after 24 hrs by microtitre broth dilution method; format: functional; settings: isolate CAN-ICU 62308, 24 h
# Pseudomonas aeruginosa [11] = assay: Antibacterial activity against gentamicin/tobramycin-resistant Pseudomonas aeruginosa isolate CANWARD-2011 96846 after 24 hrs by microtitre broth dilution method; format: functional; settings: isolate CANWARD-2011 96846, 24 h
# [12] = system: Stenotrophomonas maltophilia; assay: Antibacterial activity against Stenotrophomonas maltophilia isolate CAN-ICU 62584 after 24 hrs by microtitre broth dilution method; format: functional; settings: isolate CAN-ICU 62584, 24 h
# Acinetobacter baumannii = assay: Antibacterial activity against Acinetobacter baumannii isolate CAN-ICU 63169 after 24 hrs by microtitre broth dilution method; format: functional; settings: isolate CAN-ICU 63169, 24 h
# Klebsiella pneumoniae = assay: Antibacterial activity against Klebsiella pneumoniae ATCC 13883 after 24 hrs by microtitre broth dilution method; format: functional; settings: ATCC 13883, 24 h
# Pseudomonas aeruginosa [13] = assay: Antibacterial activity against multidrug/extremely drug-resistant/colistin-susceptible Pseudomonas aeruginosa isolate 100036; format: functional
# Pseudomonas aeruginosa [14] = assay: Antibacterial activity against multidrug/extremely drug-resistant/colistin-susceptible Pseudomonas aeruginosa isolate 101885; format: functional
# Pseudomonas aeruginosa [15] = assay: Antibacterial activity against multidrug/extremely drug-resistant/colistin-susceptible Pseudomonas aeruginosa isolate 259-96918; format: functional
# Pseudomonas aeruginosa [16] = assay: Antibacterial activity against multidrug/extremely drug-resistant/colistin-susceptible Pseudomonas aeruginosa isolate 260-97103; format: functional
# Pseudomonas aeruginosa [17] = assay: Antibacterial activity against multidrug/extremely drug-resistant/colistin-susceptible Pseudomonas aeruginosa isolate 262-101856; format: functional
# Pseudomonas aeruginosa [18] = assay: Antibacterial activity against multidrug/extremely drug-resistant/colistin-susceptible Pseudomonas aeruginosa isolate 264-104354; format: functional
# Pseudomonas aeruginosa [19] = assay: Antibacterial activity against pandrug-resistant Pseudomonas aeruginosa isolate 91433; format: functional
# Pseudomonas aeruginosa [20] = assay: Antibacterial activity against pandrug-resistant Pseudomonas aeruginosa isolate 101243; format: functional
# Pseudomonas aeruginosa [21] = assay: Antibacterial activity against Pseudomonas aeruginosa PAO1; format: functional
# Pseudomonas aeruginosa [22] = assay: Antibacterial activity against multidrug-resistant/tobramycin-susceptible Pseudomonas aeruginosa isolate 86053; format: functional
# Pseudomonas aeruginosa [23] = assay: Antibacterial activity against multidrug-resistant/tobramycin-susceptible Pseudomonas aeruginosa isolate 86067; format: functional
# Pseudomonas aeruginosa [24] = assay: Antibacterial activity against multidrug-resistant/tobramycin-susceptible Pseudomonas aeruginosa isolate 86079; format: functional
# Pseudomonas aeruginosa [25] = assay: Antibacterial activity against multidrug-resistant/tobramycin-susceptible Pseudomonas aeruginosa isolate 86141; format: functional
# Pseudomonas aeruginosa [26] = assay: Antibacterial activity against multidrug-resistant/tobramycin-susceptible Pseudomonas aeruginosa isolate 92014; format: functional
# Pseudomonas aeruginosa [27] = assay: Antibacterial activity against multidrug-resistant/tobramycin-susceptible Pseudomonas aeruginosa isolate 108590; format: functional
# Pseudomonas aeruginosa [28] = assay: Antibacterial activity against multidrug-resistant/tobramycin-susceptible Pseudomonas aeruginosa isolate 79199; format: functional
# Pseudomonas aeruginosa [29] = assay: Antibacterial activity against multidrug-resistant/tobramycin-susceptible Pseudomonas aeruginosa isolate 80621; format: functional
# Pseudomonas aeruginosa [30] = assay: Antibacterial activity against multidrug-resistant/tobramycin-susceptible Pseudomonas aeruginosa isolate 83182; format: functional
# Pseudomonas aeruginosa [31] = assay: Antibacterial activity against multidrug-resistant/tobramycin-susceptible Pseudomonas aeruginosa isolate 84745; format: functional
# Pseudomonas aeruginosa [32] = assay: Antibacterial activity against multidrug-resistant/tobramycin-susceptible Pseudomonas aeruginosa isolate 85322; format: functional
# Escherichia coli [33] = assay: Antibacterial activity against Escherichia coli ATCC 25922 after 24 hrs by microtitre broth dilution method; format: functional; settings: ATCC 25922, 24 h
# Pseudomonas aeruginosa [34] = assay: Antibacterial activity against extremely drug-resistant Pseudomonas aeruginosa isolate 104354 infected in Galleria mellonella assessed as larvae survival at 50 mg/kg administered as single dose measured after 24 hrs (reference value: 27 %); format: functional; settings: isolate 104354, 24 h
# Method in brief: (§1)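 Galleria mellonella larvae were infected with 10^6 CFU of XDR P. aeruginosa #104354, resistant to all antipseudomonal classes except colistin. A single injected drug dose was given 2 h post-infection: 50 mg/kg with survival read at 24 h, or 75 mg/kg with survival read at 96 h. Controls were infected untreated larvae and PBS-injected larvae. Two independent experiments of 15 larvae each (n = 30).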
# Pseudomonas aeruginosa [35] = assay: Antibacterial activity against extremely drug-resistant Pseudomonas aeruginosa isolate 104354 infected in Galleria mellonella assessed as larvae survival at 75 mg/kg administered as single dose measured after 96 hrs; format: functional; settings: isolate 104354, 96 h; method in brief: as §1
# Pseudomonas aeruginosa [36] = assay: Antimicrobial activity against Pseudomonas aeruginosa PAO200; format: functional
# Method in brief: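 MIC (µg/mL) determined in PAO200, a PAO1-derived MexAB-OprM deletion strain used to assess efflux effects.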
# Pseudomonas aeruginosa [37] = assay: Antimicrobial activity against Pseudomonas aeruginosa PAO750; format: functional
# Method in brief: (§2)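 MICs were measured in PAO1 and in PAO750. PAO750 is a PAO1 derivative lacking the MexAB-OprM, MexCD-OprJ, MexEF-OprN, MexJK and MexXY efflux pumps and the outer membrane protein OpmH.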
# [38] = Selectivity ratio of MIC for Pseudomonas aeruginosa PAO1 to MIC for Pseudomonas aeruginosa PAO750; format: functional; method in brief: as §2
# [39] = Inhibition of Pseudomonas aeruginosa DNA gyrase A assessed as inhibition of DNA supercoiling using PBR322 DNA as substrate after 30 mins by SYBR Gold staining based agarose gel electrophoresis
# Pseudomonas aeruginosa [40] = assay: Ratio of MIC for Pseudomonas aeruginosa PAO1 after 25 serial passages to MIC for Pseudomonas aeruginosa PAO1 prior to 25 serial passages; format: functional
# Method in brief: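 P. aeruginosa PAO1 exposed to sub-inhibitory (0.5 x MIC) drug over successive subcultures as a resistance-selection procedure. MIC compared after versus before passaging.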
structure (smiles),measurement,setting,value
COc1c(N2C[C@@H]3CCCN[C@@H]3C2)c(F)cc2c(=O)c(C(=O)O)cn(C3CC3)c12 [MOXIFLOXACIN],MIC,Pseudomonas aeruginosa [1],> 16 µg/mL
same,MIC,Staphylococcus aureus [2],≤ 0.25 µg/mL
same,MIC,Staphylococcus aureus [3],≤ 0.25 µg/mL
same,MIC,[4],≤ 0.25 µg/mL
same,MIC,[5],64 µg/mL
same,MIC,Enterococcus faecalis,≤ 0.25 µg/mL
same,MIC,Enterococcus faecium,2 µg/mL
same,MIC,Streptococcus pneumoniae,≤ 0.25 µg/mL
same,MIC,Escherichia coli [6],0.5 µg/mL
same,MIC,Escherichia coli [7],1 µg/mL
same,MIC,Escherichia coli [8],32 µg/mL
same,MIC,Pseudomonas aeruginosa [9],4 µg/mL
same,MIC,Pseudomonas aeruginosa [10],16 µg/mL
same,MIC,Pseudomonas aeruginosa [11],16 µg/mL
same,MIC,[12],4 µg/mL
same,MIC,Acinetobacter baumannii,1 µg/mL
same,MIC,Klebsiella pneumoniae,≤ 0.25 µg/mL
same,MIC,Pseudomonas aeruginosa [13],128 µg/mL
same,MIC,Pseudomonas aeruginosa [14],128 µg/mL
same,MIC,Pseudomonas aeruginosa [15],512 µg/mL
same,MIC,Pseudomonas aeruginosa [16],32 to 64 µg/mL
same,MIC,Pseudomonas aeruginosa [17],64 to 128 µg/mL
same,MIC,Pseudomonas aeruginosa [18],32 to 64 µg/mL
same,MIC,Pseudomonas aeruginosa [19],8 to 16 µg/mL
same,MIC,Pseudomonas aeruginosa [20],8 µg/mL
same,MIC,Pseudomonas aeruginosa [21],1 µg/mL
same,MIC,Pseudomonas aeruginosa [22],16 µg/mL
same,MIC,Pseudomonas aeruginosa [23],16 µg/mL
same,MIC,Pseudomonas aeruginosa [24],> 16 µg/mL
same,MIC,Pseudomonas aeruginosa [25],> 16 µg/mL
same,MIC,Pseudomonas aeruginosa [26],16 µg/mL
same,MIC,Pseudomonas aeruginosa [27],16 µg/mL
same,MIC,Pseudomonas aeruginosa [28],> 16 µg/mL
same,MIC,Pseudomonas aeruginosa [29],8 µg/mL
same,MIC,Pseudomonas aeruginosa [30],16 µg/mL
same,MIC,Pseudomonas aeruginosa [31],16 µg/mL
same,MIC,Pseudomonas aeruginosa [32],8 µg/mL
same,MIC,Escherichia coli [33],≤ 0.25 µg/mL
same,survival at 50 mg/kg,Pseudomonas aeruginosa [34],27%
same,survival at 75 mg/kg,Pseudomonas aeruginosa [35],7%
same,MIC,Pseudomonas aeruginosa [36],0.25 µg/mL
same,MIC,Pseudomonas aeruginosa [37],0.0078 µg/mL
same,Selectivity ratio,[38],128
same,pIC50,[39],5.59
same,Ratio,Pseudomonas aeruginosa [40],16
